High-throughput results deposited in PubChem BioAssay by several laboratories.
Compounds with a hit are over-represented: about 1.4% of the library has one in this group of screens.
CHT block: human CHT choline transport inhibition; Q9GZV3; CHT-expressing cells, membrane potential dye, choline response; stronger effect = lower value; B-score at 10 µM; hit rate 0.86% among 310,000;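 active = B-score over 3 SD under the library average, and starting fluorescence ratio not unusually high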;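 note: choline stimulus applied at its EC90 after an EC20 pre-addition; B-score computed on integrated fluorescence ratio after choline addition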
TNAP act hiacc: increases human TNAP activity under high phosphate acceptor concentration; P05186; purified TNAP, CDP-star luminescence, 1 M DEA, 30 min; stronger effect = higher value; 0 = EDTA background, 1 = DMSO-only activity; activation factor at 20 µM; 200,000 tested, under 10 active;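 active = activation factor at least 2 at 20 µM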
Target sequence (P05186 whole entry, looked up): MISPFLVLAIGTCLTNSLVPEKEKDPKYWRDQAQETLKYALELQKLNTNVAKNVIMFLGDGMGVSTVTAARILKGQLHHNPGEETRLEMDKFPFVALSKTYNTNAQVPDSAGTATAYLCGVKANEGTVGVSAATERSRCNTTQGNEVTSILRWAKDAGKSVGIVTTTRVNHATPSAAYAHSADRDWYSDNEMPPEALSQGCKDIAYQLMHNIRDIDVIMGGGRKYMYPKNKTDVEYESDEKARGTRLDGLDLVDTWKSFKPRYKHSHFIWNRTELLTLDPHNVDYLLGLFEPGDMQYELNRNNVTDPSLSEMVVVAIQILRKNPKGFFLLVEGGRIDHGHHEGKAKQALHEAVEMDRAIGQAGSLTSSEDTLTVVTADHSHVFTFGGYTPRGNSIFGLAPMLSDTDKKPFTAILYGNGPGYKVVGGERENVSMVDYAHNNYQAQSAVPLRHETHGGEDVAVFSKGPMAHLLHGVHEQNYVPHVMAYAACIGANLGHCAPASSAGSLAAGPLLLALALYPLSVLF
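Control set: EDTA negative control, DMSO positive control / Assay system: human TNAP / Quantity: TNAP 1/800 final / Evaluation: TNAP activation factor scaled between EDTA and DMSO control wells / Measured by: luminescent substrate turnover signal / Compound dosing: one dose, 20 µM / Times: 30 min enzyme reaction at room temperature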
CHT allo act: allosteric activators of human choline transporter CHT; AID 488977; hit rate 0.49% among 310,000; CHT-expressing cells, membrane potential dye, choline EC20; stronger effect = higher value; LV-AA mutant CHT in HEK293 cells; B-score at 10 µM; Q9GZV3;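 active = initial fluorescence not abnormally high and integrated response B-score, plate-corrected, over 3 SD above library mean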
ABCB6 inh 2: blocks the human ABCB6 transporter; Q9NP58; K562-ABCB6 porphyrin accumulation, flow cytometry, 1 h; stronger effect = lower value; fluorescence ratio to DMSO, % at 10 µM; hit rate 0.19% among 360,000;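 active = fluorescence ratio to DMSO below 75%, the collection mean minus 3 SD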;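 note: signal is porphyrin accumulated inside mitochondria; 100% equals median channel fluorescence of DMSO control wells; lower ratio means ABCB6 inhibition with less porphyrin fluorescence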
TNAP inh noacc: blocks human TNAP activity with no phosphate acceptor present. inhibition, % at 20 µM. hit rate 0.26% among 200,000. purified TNAP, CDP-star luminescence, 30 min;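 active = tissue-nonspecific alkaline phosphatase inhibition above about 50% at 20 µM in the single-dose screen, limit read from the data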;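 note: 0% = DMSO negative control and 100% = EDTA positive control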
TNAP inh hiacc: blocks human TNAP under high phosphate acceptor concentration. P05186. purified TNAP, CDP-star luminescence, 1 M DEA. inhibition, % at 20 µM. hit rate 0.03% among 200,000;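 active = over 50% inhibition of tissue-nonspecific alkaline phosphatase at 20 µM in the single-dose screen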;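 note: plate controls were DMSO wells for no effect and EDTA-quenched wells as full inhibition for full effect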
CHT activ conf: confirmation of human choline transporter (CHT) activators; shares compounds with CHT allo act; hit rate 91% among 2,500; activation, % at 10 µM; AID 504833; CHT-expressing cells, membrane potential dye fluorescence (FDSS); % of choline EC20–EC90 response window; HEK293 expressing CHT LV-AA mutant; choline added at its EC20;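 active = primary screen active, with duplicate mean activation above negative control mean plus 3 SD, cut at about 11% in these data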
HEK293 MP dye: CHT activator counter-screen hit in parental HEK293 cells; shares compounds with CHT allo act; membrane potential dye fluorescence (FDSS); measured after EC20 choline addition; ratio readout change at 10 µM, hits read low; hit rate 62% among 2,500;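 active = duplicate-averaged ratio beyond 3 SD from buffer wells, up or down, though filed actives are nearly all decreases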
An asterisk follows results filed as active; i = inactive; . = no result given.

SMILES	CHT block	TNAP act hiacc	CHT allo act	ABCB6 inh 2	TNAP inh noacc	TNAP inh hiacc	CHT activ conf	HEK293 MP dye
Cc1cc(=O)oc2c(C)c(OCC(=O)NCCCn3ccnc3)ccc12	i	.	i	102	.	.	58*	-52*
CCN(C(=O)c1nn(-c2ccc(OC)cc2)c(=O)c2c1c1ccccc1n2C)c1ccc(OC)cc1	i	1	i	119	-13	-4	.	.
COc1cc(C(=O)Nc2ccc(S(=O)(=O)N3CCOCC3)cc2)c([N+](=O)[O-])cc1OC	i	1	i	100	-4	-3	.	.
CC(C)CCn1c(Oc2ccc(Cl)cc2)nc2c1c(=O)n(C)c(=O)n2C	i	1.1	i	97	-9	-6	25*	i
COc1ccccc1C(=O)NN=C1CCN(Cc2ccccc2)CC1	i	1	i	104	-3	1	.	.
O=S(=O)(c1ccc(SCCOc2ccc(Cl)cc2)nc1)N1CCCC1	.	.	.	94	.	.	.	.
CCN(CC)CCNC(=O)COc1ccc(OC)cc1	i	.	i	99	.	.	.	.
Oc1ccc2ccccc2c1/C=N/c1nc2c(s1)CCCC2	i	1.1	i	105	27	-11	.	.
COc1ccccc1N1CCN(C(=O)CSc2nc(-c3ccccc3)cc(=O)[nH]2)CC1	i	1	i	100	-11	-2	.	.
CN(C)C(=O)c1cccc(-c2cccc3nccn23)c1	.	.	.	104	.	.	.	.
N=C(N)SCCc1cccc(CCSC(=N)N)c1	i	.	9*	109	.	.	43*	-46*
COc1ccccc1NS(=O)(=O)c1cc(N2Cc3ccccc3C2=N)ccc1N1CCOCC1	i	1.1	i	96	-23	-7	37*	-45*
O=C1c2ccccc2C(=O)N1CCCCSc1nc2ccccc2c(=O)n1CCCN1CCOCC1	i	1	i	105	-7	-2	35*	i
CCCCNC(=NCc1cccc(C(F)(F)F)c1)Nc1ccccc1	i	.	12*	96	.	.	18*	i
Cc1c(C)n(CC(O)CN2CCCCC2)c2ccccc12 (configuration not stated)	i	1	i	97	-5	1	.	.
CCOc1ccc(OCCCCOc2ccccc2C(C)=O)cc1	i	1	i	78	-14	-4	.	.
C[C@H]1C(=O)N(C)CCN1C(=O)c1ccc(OC2CCN(CCc3ccccc3)CC2)cc1	.	.	.	98	.	.	.	.
Clc1ccc2c(N3CCOCC3)ccnc2c1	i	.	i	95	.	.	50*	-50*
CC(C)CC(C(=O)N1CCc2ccccc2C1)N1C(=O)c2ccccc2C1=O (configuration not stated)	i	1.1	i	96	-5	-6	39*	i
Cc1ccccc1OCc1nnc(SCC(=O)O)n1-c1ccccc1	i	.	i	96	.	.	.	.
Cc1ccc(SC[C@H](Cc2ccccc2)N2CCN(CC(C)C)CCC2=O)cc1	.	.	.	95	.	.	.	.
CCCc1cc(=O)oc2cc(OCC(=O)NCCCn3ccnc3)ccc12	i	.	i	104	.	.	52*	-31*
CC1CCN(c2ccc3nnc(CCC(=O)NCC(C)c4ccccc4)n3n2)CC1 (configuration not stated)	i	.	i	99	.	.	.	.
Cc1nc2ccccc2c(N)c1C(=O)/C=C/c1ccccc1	i	.	i	96	.	.	.	.
Cc1cccc(C)c1OCC(=O)Nc1cccc(-c2nnc(-c3ccccc3)o2)c1	i	1	i	105	-7	-4	29*	i
SMILES	CHT block	TNAP act hiacc	CHT allo act	ABCB6 inh 2	TNAP inh noacc	TNAP inh hiacc	CHT activ conf	HEK293 MP dye
O=c1oc2ccccc2cc1-c1cn2cccnc2n1	i	1	i	96	-7	-3	20*	-33*
CC[C@@H](C)[C@H](CN[C@H](CNC)C(C)C)NC[C@@H](C)c1ccc(CC(C)C)cc1	i	.	i	98	.	.	0	i
CCCc1cc(=O)oc2cc(OC(C)C(=O)NCCCn3ccnc3)ccc12 (configuration not stated)	i	.	i	100	.	.	.	.
Cc1c(C)c2ccc(OCC(=O)NCCCn3ccnc3)c(C)c2oc1=O	i	.	i	100	.	.	.	.
COc1ccccc1/C=C/C=c1\sc2nc(=O)c(Cc3ccccc3)nn2c1=O	i	.	i	98	.	.	.	.
CC(C)C(N)c1csc(NC(=O)Nc2ccc(OC(F)(F)F)cc2)n1 (configuration not stated)	.	.	.	92	.	.	.	.
Cc1c(OCc2ccc(C(=O)O)o2)ccc2c3c(c(=O)oc12)CCC3	i	1.1	i	97	-2	-8	39*	-25*
CC1CN=C(NC(=O)c2cccc([N+](=O)[O-])c2)S1 (configuration not stated)	i	.	i	94	.	.	.	.
CCOC(=O)c1sc(NC(=O)CSc2nnnn2-c2ccc(C)cc2)c(C(=O)OCC)c1C	i	1	i	89	-18	-4	.	.
Cc1c(OCC(=O)NCCCN2CCCC2=O)ccc2c3c(c(=O)oc12)CCC3	i	.	i	100	.	.	36*	-30*
CCC(N=c1cc(-c2ccc(OC)cc2)oc2ccc(C)cc12)C(=O)O (configuration not stated)	i	1	i	101	-9	-4	32*	-27*
Cc1cccc(OCC(O)CN2CCNCC2)c1 (configuration not stated)	i	.	i	101	.	.	.	.
CCOC(=O)C1=C(N)OC2=C(C(=O)CC(C)(C)C2)C1c1ccc(CC)s1 (configuration not stated)	i	1	7.6*	96	-8	-2	21*	i
COc1ccc(NCc2nc3ccccc3n2CCOc2ccccc2)cc1	i	1	6.4*	101	-3	-3	24*	i
c1ccc2c(SCc3cn4ccccc4n3)nncc2c1	i	1	7.7*	100	-4	-3	39*	-37*
O=C1CCN(Cc2ccccc2)CCN1[C@H](COc1ccccc1)Cc1ccccc1	i	.	6.7*	86	.	.	24*	i
O=C(Oc1coc(CSc2ncccn2)cc1=O)c1ccccc1[N+](=O)[O-]	i	1	i	97	-11	-4	.	.
COc1ccc(C)cc1Nc1n[n+](-c2ccccc2)c(-c2ccc(OC)c(OC)c2OC)s1	i	.	9.9*	94	.	.	15*	i
